# Results of several laboratories.
# ABL1: Tyrosine-protein kinase ABL1 (ABL1, Homo sapiens, UniProt P00519)
# ABL1 Y253F: Tyrosine-protein kinase ABL1 (ABL1, Homo sapiens, UniProt P00519, Y253F)
# ABL1 phosphorylated: Tyrosine-protein kinase ABL1, phosphorylated (ABL1, Homo sapiens, UniProt P00519)
# ABL1 Q252H phosphorylated: Tyrosine-protein kinase ABL1, phosphorylated (ABL1, Homo sapiens, UniProt P00519, Q252H)
SMILES,target,read-out,action,technique,tested at,quantity,value
Cc1nc(Nc2ncc(C(=O)Nc3c(C)cccc3Cl)s2)cc(N2CCC(O)CC2)n1,ABL1,enzyme activity,inhibitor,,1 nM,inhibition,83%
COc1ccc2oc(-c3ccc4nc(N)oc4c3)c/c(=N\c3ccccc3NC(=O)CCN)c2c1,ABL1 Y253F,cell-free assay,,,1 µM,remaining signal,95%
Cc1nc(Nc2ncc(C(=O)Nc3c(C)cccc3Cl)s2)cc(N2CC[C@H](N)C2)n1,ABL1,enzyme activity,inhibitor,,1 nM,inhibition,92%
N#Cc1ccc(NC(=O)Nc2ccccc2)cc1,ABL1 phosphorylated,cell-free assay,,competition with immobilised ligand,25 µM,remaining binding,96%
[2H]c1cc(C)c(NC(=O)c2cnc(Nc3cc(N4CC[C@@H](N)C4)nc(C)n3)s2)c(Cl)c1,ABL1,enzyme activity,inhibitor,,1 nM,inhibition,86%
CN1CCN(C(=O)c2ccc(NC(=O)Nc3ccc(N(C)c4ccnc(Nc5ccc(CS(C)(=O)=O)cc5)n4)cc3)cc2)CC1,ABL1 Y253F,binding,,,1 µM,remaining binding,20%
C1=C/COCc2cc(ccc2OCCN2CCCC2)Nc2nccc(n2)-c2cccc(c2)COC/1,"Tyrosine-protein kinase ABL1 (ABL1, Homo sapiens, UniProt P00519, Q252H)",binding,,,0.1 µM,remaining binding,15%
C[C@H]1CC[C@H](n2c3cnccc3c3cnc(Nc4ccc5c(n4)CCN(C(=O)CO)C5)nc32)CC1,ABL1 Y253F,cell-free assay,,,1 µM,remaining signal,100%
CCCCC(=O)Nc1ccc(-c2ccc3ncn(CCC)c(=O)c3c2)cn1,ABL1 Q252H phosphorylated,binding,,competition with immobilised ligand,0.5 µM,remaining binding,99%
[2H]c1cc(C)c(NC(=O)c2cnc(Nc3cc(N4CCCCC4)nc(C)n3)s2)c(Cl)c1,ABL1,enzyme activity,inhibitor,,10 nM,inhibition,> 90%
CO[C@@H]1[C@H](N(C)C(=O)c2ccccc2)C[C@H]2O[C@]1(C)n1c3ccccc3c3c4c(c5c6ccccc6n2c5c31)C(=O)NC4,ABL1 phosphorylated,enzyme activity,inhibitor,,1 µM,inhibition,31%
[2H]c1cc(C)c(NC(=O)c2cnc(Nc3cc(N4CC[C@@H](O)C4)nc(C)n3)s2)c(Cl)c1,ABL1,enzyme activity,inhibitor,,1 nM,inhibition,87%
C=CC(=O)N1CCC([C@@H]2CCNc3c(C(N)=O)c(-c4ccc(Oc5ccccc5)cc4)nn32)CC1,ABL1 Q252H phosphorylated,enzyme activity,inhibitor,,1 µM,inhibition,32%
Cc1ccc(NC(=O)c2ccnc(C(F)(F)F)c2)cc1-c1cc(OCCO)nc(N2CCOCC2)c1,"Tyrosine-protein kinase ABL1 (ABL1, Homo sapiens, UniProt P00519, F317I)",binding,,,1 µM,remaining binding,85%
CC#CC(=O)N1CCC[C@H]1c1nc(-c2ccc(C(=O)Nc3ccccn3)cc2)c2c(N)nccn12,"Tyrosine-protein kinase ABL1, non-phosphorylated (ABL1, Homo sapiens, UniProt P00519, T315I)",enzyme activity,inhibitor,,1 µM,inhibition,19%
COc1ccc2[nH]c3c4[nH]c5ccc(OC)cc5c4c4c(c3c2c1)C(=O)NC4=O,"Tyrosine-protein kinase ABL1 (ABL1, Homo sapiens, UniProt P00519, M351T)",binding,,,1 µM,remaining binding,68%
